Consider two compounds from ChEMBL document CHEMBL3108729, “Design, synthesis and anticonvulsant evaluation of N-(benzo[d]thiazol-2-ylcarbamoyl)-2-methyl-4-oxoquinazoline-3(4H)-carbothioamide derivatives: a hybrid pharmacophore approach” (Eur J Med Chem, 2013).

A short description of series [1]: Neurotoxicity in po dosed albino rat after 4 hrs. It counts as toxicity, organism-based. The following applies: in vivo.
Series [2] has as its system Rattus norvegicus. In words: Hepatotoxicity in albino rat assessed as change in SGOT level at 30 mg/kg, po for 14 days (reference value: 74.2+/-5.95 units/ml). The following applies: in vivo, 336 h. On the set-up: dose 30 mg/kg, route oral. It counts as toxicity, organism-based.
Series [3] deals with Rattus norvegicus. Description: Anticonvulsant activity in Wistar rat assessed as inhibition of GABA-induced seizures measuring minimum GABA level per 100 mg whole brain required for 50 % inhibition at 30 mg/kg, po for 7 days (reference value: 51.5 +/- 2.60 ug/100 mg brain). The class given is functional. An outline of the steps:
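Adult Wistar rats in groups of six were dosed orally at 30 mg/kg for 7 days. Whole-brain GABA was then measured enzymatically in ethanol extracts as µg/100 mg tissue. Values are mean ± SEM of six rats versus control (Student's t test).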

The test system of series [4] is Mus musculus. In words: Anticonvulsant activity in ip dosed albino mouse assessed as protection against 6 Hz electroshock-induced seizures after 2 hrs. The class given is functional.
Series [5] deals with Mus musculus. In words: Anticonvulsant activity in ip dosed albino mouse assessed as protection against AMPA-induced tonic phase of seizures after 30 mins. The following applies: 0.5 h. The class given is functional. An outline of the steps:
(§1)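 Mice were dosed i.p. over 10–100 µmol/kg. After 30 min, AMPA was injected i.c.v. into a lateral ventricle under ether anaesthesia, at 9.7 nmol for clonus or 11.7 nmol for forelimb tonic extension. Mice were observed singly for 30 min. ED50 values with 95% confidence limits were derived from dose–response data.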

The test system of series [6] is Rattus norvegicus. In words: Anticonvulsant activity in Wistar rat assessed as inhibition of GABA-induced seizures measuring minimum GABA level per 100 mg whole brain required for 50 % inhibition at 100 mg/kg, ip as single dose measured after 2 hrs (reference value: 46.4 +/- 5.50 ug/100 mg brain). The class given is functional. The following applies: route intraperitoneal.

Series [7] can be described thus: Protective index, ratio of TD50 for neurotoxicity to ED50 for protection against maximal electroshock-induced seizure in albino rat after 4 hrs. It counts as toxicity, organism-based. The following applies: in vivo, read-out: Ratio TD50/ED50. An outline of the steps:
(§2)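 Rats received oral doses in groups of eight at the time of peak effect, with at least three points in the 10–90% range for seizure protection or minimal neurotoxicity. ED50, TD50 and 95% confidence intervals were computed by regression, and PI was calculated as TD50/ED50.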
(In general: In the maximal electroshock model the usual endpoint is tonic extension of the hind limbs.)

The subject of series [8] is Rattus norvegicus. In words: Anticonvulsant activity in po dosed albino rat assessed as protection against maximal electroshock-induced seizures after 4 hrs. The class given is functional.
Series [9] deals with Mus musculus. Description: Anticonvulsant activity in ip dosed albino mouse assessed as protection against maximal electroshock-induced seizures after 0.5 hrs. It counts as functional. The following applies: read-out: MED.
Series [10] concerns Mus musculus. In words: Neurotoxicity in ip dosed albino mouse after 4 hrs by rotorod test. The class given is toxicity, organism-based. The following applies: in vivo. An outline of the steps:
(§3)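 Swiss mice, four per dose, received 30, 100 or 300 mg/kg i.p. and were placed on a rotorod at 0.5 and 4 h. Neurotoxicity meant failure to keep balance for 1 min. The value reported is the minimum dose affecting half or more of the mice.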

Series [11] in a line: Protective index, ratio of TD50 for neurotoxicity to ED50 for protection against pentylenetetrazole-induced seizure in albino rat after 4 hrs. The following applies: in vivo, read-out: Ratio TD50/ED50. It counts as toxicity, organism-based. An outline of the steps: as §2
Series [12] relates to Mus musculus. Description: Anticonvulsant activity in ip dosed albino mouse assessed as protection against AMPA-induced clonic phase of seizures after 30 mins. The following applies: 0.5 h. The class given is functional. An outline of the steps: as §1
In series [13] the test system is Rattus norvegicus. Description: Anticonvulsant activity in po dosed albino rat assessed as protection against pentylenetetrazole-induced seizure after 4 hrs. The class given is functional.
Series [14] deals with Mus musculus. In words: Neurotoxicity in ip dosed albino mouse after 0.5 hrs by rotorod test. It counts as toxicity, organism-based. The following applies: in vivo. An outline of the steps:
as §3
For orientation: The rotarod test checks motor coordination on a turning rod.

Series [15] has as its system Mus musculus. In words: Anticonvulsant activity in ip dosed albino mouse assessed as protection against maximal electroshock-induced seizures after 4 hrs. It counts as functional. The following applies: read-out: MED.
For series [16], the system named is Rattus norvegicus. In words: Hepatotoxicity in albino rat assessed as change in SGPT level at 30 mg/kg, po for 14 days (reference value: 46.1+/-5.25 units/ml). The class given is toxicity, organism-based. Also noted: dose 30 mg/kg, route oral. The following applies: in vivo, 336 h.
Series [17] deals with Rattus norvegicus. In words: Anticonvulsant activity in po dosed albino rat assessed as protection against maximal electroshock-induced seizures after 0.5 hrs. It counts as functional.
Series [18] is described as follows: Protective index, ratio of TD50 for neurotoxicity to ED50 for protection against maximal electroshock-induced seizure in albino rat after 0.5 hrs. The class given is toxicity, organism-based. The following applies: in vivo, read-out: Ratio TD50/ED50. An outline of the steps: as §2
The nature of series [19]: Protective index, ratio of TD50 for neurotoxicity to ED50 for protection against pentylenetetrazole-induced seizure in albino rat after 0.5 hrs. The following applies: in vivo, read-out: Ratio TD50/ED50. The class given is toxicity, organism-based. An outline of the steps: as §2
The test system of series [20] is Mus musculus. Description: Neurotoxicity in albino mouse at 300 mg/kg, ip after 4 hrs by rotorod test. The class given is toxicity, organism-based. On the set-up: dose 300 mg/kg, route intraperitoneal. The following applies: in vivo. An outline of the steps:
as §3

Series [21] can be described thus: Neurotoxicity in po dosed albino rat after 0.5 hrs. The following applies: in vivo. It counts as toxicity, organism-based.
Series [22] deals with Rattus norvegicus. In words: Anticonvulsant activity in po dosed albino rat assessed as protection against pentylenetetrazole-induced seizure after 0.5 hrs. The class given is functional.

With `Cc1nc2ccccc2c(=O)n1C(=S)NC(=O)Nc1nc2ccc(Cl)cc2s1`, the TD50 (commonly the 50% point of the dose-response relation for the toxic effect studied) at 4 h in [1] was over 2500 µmol/kg. The values for the Activity in [2] and in series [16] were 71.2 U/ml and 48.5 U/ml, respectively. Also, the GABA level came out at 111 µg/100 mg brain in [3] and 92.1 µg/100 mg brain in [6]. For the same compound, the ED50 (in general, the dose at which the effect has come halfway, by size or by number of responders) in [4] turned out to be 1230 µmol/kg; in series [5] it was 56.9 µmol/kg; in series [8], 142 µmol/kg; in [12], 70.3 µmol/kg; in [13], 722 µmol/kg. In addition, the selectivity ratio at 4 h in series [7] is over 17; in [11], over 3.4. For the same compound, the minimal effective dose came to 30 mg/kg in series [9] and 100 mg/kg in series [15]. The MTC in series [10] and in series [14] was 300 mg/kg throughout.

For the compound `Cc1nc2ccccc2c(=O)n1C(=S)NC(=O)Nc1nc2ccc(OC(F)(F)F)cc2s1`, the ED50 in series [17] was found to be 82.5 µmol/kg; in series [5], 28.5 µmol/kg; in [12], 37.9 µmol/kg; in series [22], 510 µmol/kg. For the same compound, the selectivity ratio at 0.5 h in series [18] is over 26; in series [19], over 4.2. Moreover, the results for the Activity in series [2], in series [20] and in [16] were 72.4 U/ml, “Non-toxic” and 44.7 U/ml, respectively. The results for the GABA level in [3] and in series [6] were 68.2 µg/100 mg brain and 75.5 µg/100 mg brain, respectively. Further, the minimal effective dose in series [9] and in series [15] was 30 mg/kg throughout. Further, the TD50 at 0.5 h in [21] was over 2150 µmol/kg. The same compound yielded an MTC in [14] of 300 mg/kg.
